The values that follow come from PMC3607822 (The Journal of General Physiology, 2013).

The target in test [1] is CNGA3 with CNGB1 channels (Homo sapiens, UniProt Q14028+Q16281). The test can be described thus: Inside-out patch clamp, CNGA3 with CNGB1. The format is biochemical. The note with it: 1 µM PIP3. The method, boiled down: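 Subunit cRNAs (~20 ng, B in excess over A) injected into stage IV Xenopus oocytes; inside-out patches 2–7 d later, 20–22°C, symmetric 130 mM NaCl, 0.2 mM EDTA, 3 mM Hepes pH 7.2. Heteromer formation checked by 25 µM l-cis-diltiazem with 1 mM cGMP. diC8 phosphoinositides applied intracellularly in phosphatase-inhibitor cocktail. cGMP dose–response at +80 mV, leak-subtracted, Hill fit before/after for K1/2; mean ± SEM.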
Sequence of CNGA3 with CNGB1 channels (Q16281 whole entry): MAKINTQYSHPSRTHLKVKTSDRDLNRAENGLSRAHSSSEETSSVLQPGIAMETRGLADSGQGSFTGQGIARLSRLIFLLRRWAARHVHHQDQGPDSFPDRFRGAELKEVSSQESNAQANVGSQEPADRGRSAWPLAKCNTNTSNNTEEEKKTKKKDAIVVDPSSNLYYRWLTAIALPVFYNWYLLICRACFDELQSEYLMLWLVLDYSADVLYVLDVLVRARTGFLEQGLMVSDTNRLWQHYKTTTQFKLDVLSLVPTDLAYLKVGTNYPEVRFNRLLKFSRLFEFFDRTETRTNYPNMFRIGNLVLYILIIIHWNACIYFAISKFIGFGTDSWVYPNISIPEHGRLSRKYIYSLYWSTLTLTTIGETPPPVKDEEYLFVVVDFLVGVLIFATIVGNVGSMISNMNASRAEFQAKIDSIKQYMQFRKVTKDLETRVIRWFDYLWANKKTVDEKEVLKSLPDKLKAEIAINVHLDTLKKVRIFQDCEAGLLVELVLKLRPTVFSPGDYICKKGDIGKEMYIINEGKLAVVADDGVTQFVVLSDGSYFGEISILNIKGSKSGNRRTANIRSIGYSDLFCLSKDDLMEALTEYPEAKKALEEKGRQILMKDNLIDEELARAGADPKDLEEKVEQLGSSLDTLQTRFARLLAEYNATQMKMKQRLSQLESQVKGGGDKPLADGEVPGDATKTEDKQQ
Sequence of CNGA3 with CNGB1 channels (Q14028 whole entry): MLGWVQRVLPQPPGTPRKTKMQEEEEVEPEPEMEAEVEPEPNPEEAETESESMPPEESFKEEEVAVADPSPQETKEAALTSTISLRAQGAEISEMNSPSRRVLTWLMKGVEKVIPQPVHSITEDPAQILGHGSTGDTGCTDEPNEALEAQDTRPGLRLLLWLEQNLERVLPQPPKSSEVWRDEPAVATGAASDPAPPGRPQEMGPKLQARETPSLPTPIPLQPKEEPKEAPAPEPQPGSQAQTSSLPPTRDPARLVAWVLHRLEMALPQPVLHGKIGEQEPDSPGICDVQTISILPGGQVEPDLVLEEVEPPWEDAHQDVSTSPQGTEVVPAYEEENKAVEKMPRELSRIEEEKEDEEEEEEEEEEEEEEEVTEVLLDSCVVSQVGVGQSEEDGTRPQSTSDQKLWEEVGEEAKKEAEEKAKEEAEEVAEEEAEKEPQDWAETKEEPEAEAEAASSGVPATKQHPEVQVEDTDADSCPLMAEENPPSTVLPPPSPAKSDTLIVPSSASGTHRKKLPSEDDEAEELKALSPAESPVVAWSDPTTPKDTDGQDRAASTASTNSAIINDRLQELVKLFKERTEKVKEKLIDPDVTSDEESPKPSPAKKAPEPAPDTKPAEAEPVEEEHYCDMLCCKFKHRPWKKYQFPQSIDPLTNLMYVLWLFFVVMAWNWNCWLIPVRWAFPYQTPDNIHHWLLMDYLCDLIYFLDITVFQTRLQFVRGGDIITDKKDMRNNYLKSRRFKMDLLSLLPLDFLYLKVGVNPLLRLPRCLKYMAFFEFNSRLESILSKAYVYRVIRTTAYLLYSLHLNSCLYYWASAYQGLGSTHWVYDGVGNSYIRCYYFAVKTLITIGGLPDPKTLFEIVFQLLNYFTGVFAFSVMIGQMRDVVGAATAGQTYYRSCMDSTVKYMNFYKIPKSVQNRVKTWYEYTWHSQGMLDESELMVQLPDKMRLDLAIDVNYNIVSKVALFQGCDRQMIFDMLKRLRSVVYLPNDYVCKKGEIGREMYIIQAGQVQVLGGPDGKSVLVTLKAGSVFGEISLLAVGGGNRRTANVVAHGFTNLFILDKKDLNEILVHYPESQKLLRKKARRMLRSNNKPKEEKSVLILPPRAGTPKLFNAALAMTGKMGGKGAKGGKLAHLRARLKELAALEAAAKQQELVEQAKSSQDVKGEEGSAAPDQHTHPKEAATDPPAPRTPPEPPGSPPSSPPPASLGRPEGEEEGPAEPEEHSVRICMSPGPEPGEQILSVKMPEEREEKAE
(Patch clamp records ionic current or voltage across a cell membrane.)

For a further test, the target named is GST fusion A3C-635X (Homo sapiens, UniProt Q16281). The test can be described thus: In vitro PIP3-agarose bead pull-down, A3C-635X. It is filed as binding. The conditions noted are these: PIP3-agarose beads, anti-GST immunoblot; compared with A3C. The procedure, abridged: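 Recombinant GST fusions of channel fragments expressed in E. coli and purified; soluble fraction kept after 20,000 g, 4°C, 30 min. Protein (2 µg/ml) rocked with PIP3- or control agarose beads, 2 h, 4°C, in 10 mM Hepes pH 7.4, 50 mM NaCl, 2 mM EDTA, 0.25% Triton X-100, 0.25% NP-40. Five washes, elution in sample buffer, reducing SDS gel, anti-GST (1:2,000, overnight) immunoblot, chemiluminescence; […].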
Sequence of GST fusion A3C-635X (Q16281 612-634): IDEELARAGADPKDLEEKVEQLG
On the technique in general: In western blotting, separated proteins are transferred to a membrane and probed.

As to “phosphatidylinositol (3,4,5)-trisphosphate [PIP3]”, the “regulation of K1/2 cGMP by PIP3” value in test [1] is on record as “PIP3-sensitive”. Moreover, on GST fusion A3C-635X, the “in vitro PIP3 binding” value was “attenuated binding to PIP3 beads”.
